Measured values reported in ChEMBL document CHEMBL1142273, “SAR studies of capsazepinoid bronchodilators 3: The thiourea part (coupling region) and the 2-(4-chlorophenyl)ethyl moiety (C-region)” (Bioorg Med Chem, 2008).

Key:
[1] = species: Homo sapiens; experiment: Bronchorelaxing effect in leukotriene D4-contracted human lung small airways model assessed as remaining contraction at 10 uM relative to control; assay type: functional
Summary of the method: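 Human small airways (0.5–1.5 mm diameter) from lobectomy tissue, stretched to 1.2 mN and accepted when two control LTD4 contractions differed by under 10%. Test substance at 10 µM was present for one whole cycle: 1 h LTD4-free PSS, then 30 min with 10 nM LTD4. The contraction was compared with the preceding one and given as % remaining, mean ± SEM. Paired preparations per chamber were averaged.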

[2] = species: Homo sapiens; experiment: Bronchorelaxing effect in leukotriene D4-contracted small human lung small airways model assessed as remaining contraction at 1 uM after 3 hrs relative to control
[3] = species: Homo sapiens; experiment: Bronchorelaxing effect in leukotriene D4-contracted small human lung small airways model assessed as remaining contraction at 1 uM after 6 hrs relative to control
[4] = species: Homo sapiens; experiment: Bronchorelaxing effect in leukotriene D4-contracted small human lung small airways model assessed as remaining contraction at 1 uM after 1.5 hrs relative to control
[5] = species: Homo sapiens; experiment: Bronchorelaxing effect in leukotriene D4-contracted small human lung small airways model assessed as remaining contraction at 1 uM after 4.5 hrs relative to control

| Structure (SMILES) | Activity [1] | also measured |
| --- | --- | --- |
| Oc1ccc(CCNC(=S)N2CCc3c(Cl)c(O)c(O)c(Cl)c3C2)cc1 | 22% | – |
| Oc1c(O)c(Cl)c2c(c1Cl)CCN(C(=S)NCCc1ccccc1Cl)C2 | 10% | – |
| Oc1c(O)c(Cl)c2c(c1Cl)CCN(C(=S)NCCc1ccncc1)C2 | 33% | – |
| CC(C)(C)c1ccc(CCNC(=S)N2CCCc3cc(O)c(O)cc3C2)cc1 | 80% | – |
| Oc1cc2c(cc1O)CN(C(=S)NCCc1ccc(F)cc1)CCC2 | 68% | – |
| Oc1cc2c(cc1O)CN(C(=S)NCCc1ccc(Br)cc1)CCC2 | 67% | – |
| Oc1cc2c(cc1O)CN(C(=S)NCCCc1ccccc1)CCC2 | 84% | – |
| CCCCCCCCNC(=S)N1CCc2c(Cl)c(O)c(O)c(Cl)c2C1 | 69% | – |
| Oc1c(O)c(Cl)c2c(c1Cl)CCN(C(=S)NCCc1ccc(Br)cc1)C2 | 17% | – |
| Oc1c(O)c(Cl)c2c(c1Cl)CCN(C(=S)NCCc1cccnc1)C2 | 30% | – |
| CC(C)(C)c1ccc(CCNC(=S)N2CCc3c(Cl)c(O)c(O)c(Cl)c3C2)cc1 | 69% | – |
| Oc1c(O)c(Cl)c2c(c1Cl)CCN(C(=S)NCCc1cccc(Cl)c1)C2 | 27% | – |
| Oc1cc2c(cc1O)CN(C(=S)NCc1ccc(Cl)cc1)CCC2 | 70% | – |
| Oc1c(O)c(Cl)c2c(c1Cl)CCN(C(=S)NCCc1ccc(Cl)cc1)C2 | 14% | Activity [2]: 57%; Activity [3]: 32%; Activity [4]: 79%; Activity [5]: 44% |
| O=C(CCCc1ccc(Cl)cc1)N1CCCc2cc(O)c(O)cc2C1 | 54% | – |
| Oc1c(O)c(Cl)c2c(c1Cl)CCN(C(=S)NCCc1ccccc1)C2 | 8% | – |

| Structure (SMILES) | Activity [1] | also measured |
| --- | --- | --- |
| O=C(NCCc1ccc(Cl)cc1)N1CCCc2cc(O)c(O)cc2C1 | 73% | – |
| O=C(CCCc1ccc(Cl)cc1)N1CCc2c(Cl)c(O)c(O)c(Cl)c2C1 | 16% | Activity [2]: 65%; Activity [3]: 45%; Activity [4]: 80%; Activity [5]: 55% |
| Oc1cc2c(cc1O)CN(C(=S)NCCc1ccccc1Cl)CCC2 | 56% | – |
| Oc1c(O)c(Cl)c2c(c1Cl)CCN(C(=S)NCCCc1ccccc1)C2 | 11% | – |
| O=C(NCCc1ccc(Cl)cc1)N1CCc2c(Cl)c(O)c(O)c(Cl)c2C1 | 16% | Activity [2]: 81%; Activity [3]: 71%; Activity [4]: 91%; Activity [5]: 78% |
| Oc1cc2c(cc1O)CN(C(=S)NCCc1ccccc1)CCC2 | 71% | – |
| O=C(NCCc1ccc(Cl)cc1)C1CCc2cc(O)ccc2C1 (centres undefined) | 78% | – |
| Oc1c(O)c(Cl)c2c(c1Cl)CCN(C(=S)NCc1ccc(Cl)cc1)C2 | 19% | – |
| O=C(CCCc1ccc(Cl)cc1)N1CCc2cc(O)c(O)cc2C1 | 47% | – |
| Oc1c(O)c(Cl)c2c(c1Cl)CCN(C(=S)NCCc1ccc(F)cc1)C2 | 6% | – |
| O=C(NCCc1ccc(Cl)cc1)N1CCc2cc(O)c(O)cc2C1 | 69% | – |
| Oc1c(O)c(Cl)c2c(c1Cl)CCN(C(=S)NCc1ccccc1)C2 | 10% | – |
| CCCCCCCCNC(=S)N1CCCc2cc(O)c(O)cc2C1 | 69% | – |
| Oc1c(O)c(Cl)c2c(c1Cl)CCN(C(=S)NCCc1ccccn1)C2 | 26% | – |
| Oc1cc2c(cc1O)CN(C(=S)NCCc1cccc(Cl)c1)CCC2 | 76% | – |
| O=C(NCCc1ccc(Cl)cc1)c1ccc2cc(O)ccc2c1 | 90% | – |
